Calls of active or inactive are those of the source. The calls are words filed in the database; no cut-off is given here.
Key:
[1] = system: MG-63; assay: Induction of apoptosis in human MG63 cells assessed as late apoptotic cells at 5 uM measured after 24 hrs by annexin V-propidium iodide staining-based flow cytometry (reference value: 0.91 to 1.44 %); assay type: functional
Outline: (§1)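 MG-63 cells were treated at 5 µM for 12, 18 or 24 h, or at 2, 5 or 10 µM for 24 h. Cells were then stained with annexin V-FITC/PI and analysed by flow cytometry for apoptotic populations.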

[2] = system: HOS; assay: Antiproliferative activity against human HOS cells assessed as reduction in cell viability incubated for 24 to 72 hrs by IncuCyte zoom live cell analysis; assay type: functional, cell-based
[3] = system: MG-63; assay: Induction of apoptosis in human MG63 cells assessed as necrotic cells at 5 uM measured after 24 hrs by annexin V-propidium iodide staining-based flow cytometry (reference value: 0.84 to 2.10 %); assay type: functional; outline: as §1
[4] = system: MG-63; assay: Antiproliferative activity against human MG63 cells assessed as reduction in cell viability at 5 uM incubated by IncuCyte zoom live cell analysis; assay type: functional, cell-based; settings: TDE = time-dependent effect
Outline: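 MG-63 cells were exposed to 5 µM and imaged over time by IncuCyte Zoom live-cell analysis to follow growth.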

[5] = target: T1, L-lactate dehydrogenase A chain (Homo sapiens, UniProt P00338); assay: Inhibition of LDHA in human MG63 cells assessed as increase in oxygen consumption rate incubated for 4 hrs by seahorse XFe96 analyser based assay; assay type: cell-based; settings: MG-63
[6] = system: MG-63; assay: Induction of apoptosis in human MG63 cells assessed as late apoptotic cells at 5 uM measured after 18 hrs by annexin V-propidium iodide staining-based flow cytometry (reference value: 0.91 %); assay type: functional; outline: as §1
[7] = system: MG-63; assay: Induction of apoptosis in human MG63 cells assessed as early apoptotic cells at 5 uM measured after 24 hrs by annexin V-propidium iodide staining-based flow cytometry (reference value: 0.14 to 0.16 %); assay type: functional; outline: as §1
[8] = system: MG-63; assay: Induction of apoptosis in human MG63 cells assessed as viable cells at 2 uM measured after 24 hrs by annexin V-propidium iodide staining-based flow cytometry (reference value: 96.30 %); assay type: functional; settings: MG-63, 24 h, read-out: Activity; outline: as §1
[9] = system: MG-63; assay: Induction of apoptosis in human MG63 cells measured after 24 hrs by annexin V-propidium iodide staining-based flow cytometry; assay type: functional, cell-based; outline: as §1
[10] = system: MG-63; assay: Induction of apoptosis in human MG63 cells assessed as early apoptotic cells at 5 uM measured after 12 hrs by annexin V-propidium iodide staining-based flow cytometry (reference value: 0.14 %); assay type: functional; outline: as §1
[11] = system: MG-63; assay: Induction of apoptosis in human MG63 cells assessed as necrotic cells at 5 uM measured after 18 hrs by annexin V-propidium iodide staining-based flow cytometry (reference value: 0.84 %); assay type: functional; outline: as §1
[12] = system: MG-63; assay: Induction of apoptosis in human MG63 cells assessed as late apoptotic cells at 10 uM measured after 24 hrs by annexin V-propidium iodide staining-based flow cytometry (reference value: 1.44 %); assay type: functional; outline: as §1
[13] = system: MG-63; assay: Induction of apoptosis in human MG63 cells assessed as early apoptotic cells at 10 uM measured after 24 hrs by annexin V-propidium iodide staining-based flow cytometry (reference value: 0.16 %); assay type: functional; outline: as §1
[14] = target: T1, L-lactate dehydrogenase A chain; assay: Inhibition of LDHA in human MG63 cells assessed as reduction in lactate formation at 2 to 10 uM incubated for 4 hrs; assay type: cell-based; settings: MG-63
Outline: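 MG-63 cells were treated at 2, 5 and 10 µM for 4 h. Lactate was then measured in the culture medium and compared with untreated control, with P < 0.05.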

[15] = system: MG-63; assay: Induction of apoptosis in human MG63 cells assessed as viable cells at 10 uM measured after 24 hrs by annexin V-propidium iodide staining-based flow cytometry (reference value: 96.30 %); assay type: functional; settings: MG-63, 24 h, read-out: Activity; outline: as §1
[16] = system: MG-63; assay: Induction of apoptosis in human MG63 cells assessed as early apoptotic cells at 2 uM measured after 24 hrs by annexin V-propidium iodide staining-based flow cytometry (reference value: 0.16 %); assay type: functional; outline: as §1
[17] = target: T1, L-lactate dehydrogenase A chain; assay: Inhibition of LDHA in human MG63 cells assessed as reduction in proton production rate at 2 to 10 uM incubated for 4 hrs by seahorse XFe96 analyser based assay; assay type: cell-based; settings: MG-63
[18] = system: MG-63; assay: Induction of apoptosis in human MG63 cells assessed as necrotic cells at 5 uM measured after 12 hrs by annexin V-propidium iodide staining-based flow cytometry (reference value: 0.84 %); assay type: functional; outline: as §1
[19] = system: MG-63; assay: Induction of apoptosis in human MG63 cells assessed as late apoptotic cells at 5 uM measured after 12 hrs by annexin V-propidium iodide staining-based flow cytometry (reference value: 0.91 %); assay type: functional; outline: as §1
[20] = system: MG-63; assay: Induction of apoptosis in human MG63 cells assessed as viable cells at 5 uM measured after 24 hrs by annexin V-propidium iodide staining-based flow cytometry (reference value: 96.30 to 98.11 %); assay type: functional; settings: MG-63, 24 h, read-out: Activity; outline: as §1
[21] = system: MG-63; assay: Induction of apoptosis in human MG63 cells assessed as viable cells at 5 uM measured after 18 hrs by annexin V-propidium iodide staining-based flow cytometry (reference value: 98.11 %); assay type: functional; settings: MG-63, 18 h, read-out: Activity; outline: as §1
[22] = system: SAOS-2; assay: Antiproliferative activity against human Saos2 cells assessed as reduction in cell viability incubated for 24 to 72 hrs by IncuCyte zoom live cell analysis; assay type: functional, cell-based
[23] = system: MG-63; assay: Antiproliferative activity against human MG63 cells assessed as reduction in cell viability incubated for 24 to 72 hrs by IncuCyte zoom live cell analysis; assay type: functional, cell-based
[24] = system: MG-63; assay: Induction of apoptosis in human MG63 cells assessed as viable cells at 5 uM measured after 12 hrs by annexin V-propidium iodide staining-based flow cytometry (reference value: 98.11 %); assay type: functional; settings: MG-63, 12 h, read-out: Activity; outline: as §1
[25] = target: T1, L-lactate dehydrogenase A chain; assay: Inhibition of human LDHA using NADH and pyruvate by microplate reader based assay
Outline: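 hLDHA activity was measured with pyruvate and NADH across full dose-response to give EC50. The read-out was the decline in absorbance at 340 nm on a microplate reader.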

[26] = system: MG-63; assay: Induction of apoptosis in human MG63 cells assessed as necrotic cells at 2 uM measured after 24 hrs by annexin V-propidium iodide staining-based flow cytometry (reference value: 2.10 %); assay type: functional; outline: as §1
[27] = system: MG-63; assay: Induction of apoptosis in human MG63 cells assessed as necrotic cells at 10 uM measured after 24 hrs by annexin V-propidium iodide staining-based flow cytometry (reference value: 2.10 %); assay type: functional; outline: as §1
[28] = system: MG-63; assay: Induction of apoptosis in human MG63 cells assessed as late apoptotic cells at 2 uM measured after 24 hrs by annexin V-propidium iodide staining-based flow cytometry (reference value: 1.44 %); assay type: functional; outline: as §1
[29] = system: U2OS; assay: Antiproliferative activity against human U2OS cells assessed as reduction in cell viability incubated for 24 to 72 hrs by IncuCyte zoom live cell analysis; assay type: functional, cell-based
[30] = system: MG-63; assay: Induction of apoptosis in human MG63 cells assessed as early apoptotic cells at 5 uM measured after 18 hrs by annexin V-propidium iodide staining-based flow cytometry (reference value: 0.14 %); assay type: functional; outline: as §1
[31] = target: T1, L-lactate dehydrogenase A chain; assay: Binding affinity at human LDHA assessed as dissociation constant by isothermal titration calorimetry
Outline: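 Compounds were titrated into hLDHA by isothermal titration calorimetry to obtain Kd.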

[32] = target: T1, L-lactate dehydrogenase A chain; assay: Inhibition of LDHA in human MG63 cells assessed as reduction in extracellular acidification rate at 2 to 10 uM incubated for 4 hrs by seahorse XFe96 analyser based assay; assay type: cell-based; settings: MG-63
[33] = target: T1, L-lactate dehydrogenase A chain; assay: Inhibition of human LDHA at 5 uM using NADH and pyruvate by microplate reader based assay relative to control
Outline: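 Recombinant-free description: hLDHA was incubated with pyruvate and NADH plus compound at 5 µM. NADH consumption was followed as the decrease in absorbance at 340 nm on a microplate reader and expressed as inhibitory rate.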

For `Cc1c(C(=O)Nc2ccccc2)[n+]([O-])cn1-c1ccc2[nH]c(CC(C)C)nc2c1`, which Activity [1] is on record?
Its Activity is 12.28 - 19.86%.

And the IC50 [2]?
The IC50 was 4.6 µM.

What about the Activity [3] of the same molecule?
Its Activity is 8.3 - 10.1%.

And the Activity [4]?
Its Activity is “Tde”.

And the inhibition [5]?
Its inhibition is “Dose-dependent effect”.

And the Activity [6]?
Its Activity is 10.37%.

And the Activity [7]?
The Activity was 1.1 - 3.47%.

What about the viability at 2 µM [8] of the same molecule?
Its viability at 2 µM is 94.8%.

What about the Activity [9] of the same molecule?
Its Activity is “Dose-dependent effect”.

And the Activity [10]?
The Activity was 0.34%.

What about the Activity [11] of the same molecule?
The Activity was 4.56%.

And the Activity [12]?
Its Activity is 20.03%.

And the Activity [13]?
Its Activity is 3.55%.

And the inhibition [14]?
The inhibition was “Active”.

What about the viability at 10 µM [15] of the same molecule?
Its viability at 10 µM is 66.2%.

And the Activity [16]?
Its Activity is 0.4%.

What about the inhibition [17] of the same molecule?
The inhibition was “Active”.

And the Activity [18]?
The Activity was 2.3%.

What about the Activity [19] of the same molecule?
Its Activity is 5.08%.

And the viability at 5 µM [20]?
Its viability at 5 µM is 66.6 to 78.3%.

And the viability at 5 µM [21]?
The viability at 5 µM was 83.8%.

What about the IC50 [22] of the same molecule?
The IC50 was 5.1 µM.

What about the IC50 [23] of the same molecule?
Its IC50 is 2.93 µM.

What about the viability at 5 µM [24] of the same molecule?
The viability at 5 µM was 92.3%.

What about the EC50 [25] of the same molecule?
The EC50 was 0.67 µM.

What about the Activity [26] of the same molecule?
The Activity was 1.54%.

And the Activity [27]?
The Activity was 10.19%.

What about the Activity [28] of the same molecule?
Its Activity is 3.21%.

And the IC50 [29]?
The IC50 was 3.7 µM.

And the Activity [30]?
The Activity was 1.32%.

And the Kd [31]?
Its Kd is 2.41 µM.

What about the inhibition [32] of the same molecule?
Its inhibition is “Active”.

And the inhibition [33]?
Its inhibition is 91.2%.

Which IC50 [2] does the source give for `COc1ccc(-n2c[n+]([O-])c(C(=O)Nc3ccccc3)c2C)cc1N1CCCCS1(=O)=O` here?
Its IC50 is 10.2 µM.

And the IC50 [22]?
The IC50 was 7.5 µM.

What about the IC50 [23] of the same molecule?
The IC50 was 6.47 µM.

And the EC50 [25]?
Its EC50 is 3.03 µM.

What about the IC50 [29] of the same molecule?
The IC50 was 14.9 µM.

And the Kd [31]?
Its Kd is 6.41 µM.

What about the inhibition [33] of the same molecule?
The inhibition was > 50%.

`Cc1c(C(=O)Nc2ccccc2)[n+]([O-])cn1-c1ccc2occc(=O)c2c1` was tested. Which IC50 [2] did it give?
Its IC50 is 12.5 µM.

And the IC50 [22]?
The IC50 was 13.6 µM.

And the IC50 [23]?
The IC50 was 6.1 µM.

What about the EC50 [25] of the same molecule?
Its EC50 is 3.26 µM.

And the IC50 [29]?
Its IC50 is 9.5 µM.

And the Kd [31]?
Its Kd is 9.85 µM.

And the inhibition [33]?
The inhibition was > 50%.
